{
  "source": "ChEMBL document CHEMBL3763071",
  "about": "“Selective Human Estrogen Receptor Partial Agonists (ShERPAs) for Tamoxifen-Resistant Breast Cancer” (J Med Chem, 2016)",
  "note": "pEC50: −log10 of the molar value. The source made the active and inactive calls. No cut-off for these calls is given here.",
  "data": [
    {"tested_on": "MCF7:5C", "experiment": "Antiproliferative activity against tamoxifen resistant human MCF7:5C cells assessed as inhibition of cell growth at 1 nM after 9 days by MTS assay", "assay_type": "functional", "settings": "not given", "procedure,_shortened": "(§1)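 Tamoxifen-resistant MCF-7:5C cells (long-term estrogen-deprived MCF-7:ws8, phenol red-free RPMI with charcoal-dextran FBS) seeded 5000/well overnight, treated at 1, 10 or 100 nM with renewal every 3 days. […] Triplicates in at least three passages.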", "values": [
      {"molecule": "O=C(c1ccc(C(F)(F)F)cc1)c1sc2cc(O)ccc2c1-c1ccc(F)cc1", "inhibition": "inactive"},
      {"molecule": "O=C(c1sc2cc(O)ccc2c1-c1ccc(F)cc1)C1CC1", "inhibition": "inactive"},
      {"molecule": "Oc1ccc2c(-c3ccc(F)cc3)c(Oc3ccc(F)c(F)c3)sc2c1", "inhibition": "inactive"},
      {"molecule": "O=C(c1ccc(F)cc1)c1sc2cc(O)ccc2c1-c1ccc(F)cc1", "inhibition": "inactive"},
      {"molecule": "O=C(c1ccc(OCCN2CCCCC2)cc1)c1c(-c2ccc(O)cc2)sc2cc(O)ccc12", "note": "[RALOXIFENE]", "inhibition": "inactive"},
      {"molecule": "Oc1ccc(Oc2c(-c3ccc(F)cc3)sc3cc(O)ccc23)cc1", "inhibition": "inactive"},
      {"molecule": "CS(=O)(=O)c1ccc(C(=O)c2sc3cc(O)ccc3c2-c2ccc(F)cc2)cc1", "inhibition": "inactive"},
      {"molecule": "O=C(c1ccc(C(F)(F)F)cc1)c1c(-c2ccc(Cl)cc2)sc2cc(O)ccc12", "inhibition": "inactive"},
      {"molecule": "Oc1ccc2c(-c3ccc(F)cc3)c(Oc3ccc(F)cc3)sc2c1", "inhibition": "inactive"},
      {"molecule": "Oc1ccc2c(-c3ccc(F)cc3)c(Oc3ccc(Cl)cc3)sc2c1", "inhibition": "inactive"}
    ]},
    {"tested_on": "Mus musculus", "experiment": "Toxicity in BALB/c athymic mouse xenografted with tamoxifen-resistant human T47D:A18 cells overexpressing PKC-alpha assessed as uterine weight at 100 mg/kg administered via oral gavage daily", "assay_type": "organism-based", "settings": "in vivo", "procedure,_shortened": "(§2)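 T47D:A18/PKCα xenografts established 12 weeks before dosing. Compound given orally at 100 mg/kg daily for 2 weeks in 0.1% Tween 80/10% PEG400/0.5% CMC, plus drinking water replaced by hydrogel suspension at 0.25 mg/mL. Tumor area (length/2 × width/2 × π) by calipers weekly; uteri excised and weighed at sacrifice (control n = 4, treated n = 6).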", "values": [
      {"molecule": "O=C(c1ccc(C(F)(F)F)cc1)c1sc2cc(O)ccc2c1-c1ccc(F)cc1", "Activity": "Non-toxic"}
    ]},
    {"tested_on": "MCF7:5C", "experiment": "(§3) Antiproliferative activity against tamoxifen resistant human MCF7:5C cells assessed as inhibition of cell growth at 100 nM after 9 days by MTS assay", "assay_type": "functional", "settings": "not given", "procedure,_shortened": "as §1", "values": [
      {"molecule": "O=C(c1ccc(OCCN2CCCCC2)cc1)c1c(-c2ccc(O)cc2)sc2cc(O)ccc12", "note": "[RALOXIFENE]", "inhibition": "inactive"},
      {"molecule": "Oc1ccc(Oc2c(-c3ccc(F)cc3)sc3cc(O)ccc23)cc1", "inhibition": "inactive"},
      {"molecule": "O=C(c1ccc(C(F)(F)F)cc1)c1c(-c2ccc(Cl)cc2)sc2cc(O)ccc12", "inhibition": "inactive"}
    ]},
    {"tested_on": "not listed separately", "experiment": "as §3", "assay_type": "functional", "settings": "216 h", "procedure,_shortened": "as §1", "units": {"inhibition at 0.1 µM": "%"}, "values": [
      {"molecule": "O=C(c1ccc(C(F)(F)F)cc1)c1sc2cc(O)ccc2c1-c1ccc(F)cc1", "inhibition at 0.1 µM": 88.6},
      {"molecule": "O=C(c1sc2cc(O)ccc2c1-c1ccc(F)cc1)C1CC1", "inhibition at 0.1 µM": 146},
      {"molecule": "Oc1ccc2c(-c3ccc(F)cc3)c(Oc3ccc(F)c(F)c3)sc2c1", "inhibition at 0.1 µM": 84.6},
      {"molecule": "O=C(c1ccc(F)cc1)c1sc2cc(O)ccc2c1-c1ccc(F)cc1", "inhibition at 0.1 µM": 131},
      {"molecule": "CS(=O)(=O)c1ccc(C(=O)c2sc3cc(O)ccc3c2-c2ccc(F)cc2)cc1", "inhibition at 0.1 µM": 18.9},
      {"molecule": "Oc1ccc2c(-c3ccc(F)cc3)c(Oc3ccc(F)cc3)sc2c1", "inhibition at 0.1 µM": 86.6},
      {"molecule": "Oc1ccc2c(-c3ccc(F)cc3)c(Oc3ccc(Cl)cc3)sc2c1", "inhibition at 0.1 µM": 30.7}
    ]},
    {"biological_target": "T1, Estrogen receptor (Homo sapiens, UniProt P03372)", "T1 sequence (P03372 whole entry)": "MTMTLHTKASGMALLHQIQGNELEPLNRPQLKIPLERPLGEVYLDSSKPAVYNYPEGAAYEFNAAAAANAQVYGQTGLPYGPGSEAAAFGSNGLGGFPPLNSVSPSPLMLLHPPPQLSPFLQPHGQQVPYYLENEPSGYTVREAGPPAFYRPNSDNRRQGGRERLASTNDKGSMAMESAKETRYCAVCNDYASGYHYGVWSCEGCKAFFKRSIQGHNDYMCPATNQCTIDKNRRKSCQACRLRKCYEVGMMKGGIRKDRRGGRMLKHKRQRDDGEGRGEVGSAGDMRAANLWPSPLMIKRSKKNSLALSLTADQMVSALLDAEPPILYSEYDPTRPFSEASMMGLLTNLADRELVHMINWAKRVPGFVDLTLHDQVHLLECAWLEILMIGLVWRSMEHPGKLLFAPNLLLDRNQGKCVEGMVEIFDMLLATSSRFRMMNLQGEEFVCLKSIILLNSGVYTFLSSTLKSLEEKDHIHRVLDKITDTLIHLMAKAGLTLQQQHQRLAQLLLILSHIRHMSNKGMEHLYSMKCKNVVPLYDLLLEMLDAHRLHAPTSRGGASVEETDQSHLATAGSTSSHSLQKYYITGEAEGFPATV", "experiment": "Agonist activity at estrogen receptor alpha in human MCF7:WS8 cells after 18 hrs by dual luciferase reporter assay", "assay_type": "cell-based", "settings": "read-out: EC50", "values": [
      {"molecule": "O=C(c1ccc(C(F)(F)F)cc1)c1sc2cc(O)ccc2c1-c1ccc(F)cc1", "pEC50": 8.28},
      {"molecule": "O=C(c1sc2cc(O)ccc2c1-c1ccc(F)cc1)C1CC1", "pEC50": 7.86},
      {"molecule": "Oc1ccc2c(-c3ccc(F)cc3)c(Oc3ccc(F)c(F)c3)sc2c1", "pEC50": 7.48},
      {"molecule": "O=C(c1ccc(F)cc1)c1sc2cc(O)ccc2c1-c1ccc(F)cc1", "pEC50": 7.73},
      {"molecule": "Oc1ccc(Oc2c(-c3ccc(F)cc3)sc3cc(O)ccc23)cc1", "pEC50": 8.21},
      {"molecule": "CS(=O)(=O)c1ccc(C(=O)c2sc3cc(O)ccc3c2-c2ccc(F)cc2)cc1", "pEC50": 6.36},
      {"molecule": "O=C(c1ccc(C(F)(F)F)cc1)c1c(-c2ccc(Cl)cc2)sc2cc(O)ccc12", "pEC50": 6.92},
      {"molecule": "Oc1ccc2c(-c3ccc(F)cc3)c(Oc3ccc(F)cc3)sc2c1", "pEC50": 7.43},
      {"molecule": "Oc1ccc2c(-c3ccc(F)cc3)c(Oc3ccc(Cl)cc3)sc2c1", "pEC50": 7.12}
    ]},
    {"tested_on": "not listed separately", "experiment": "Cytotoxicity against human MCF7:WS8 cells at 0.1 to 1 uM after 3 days by MTT assay", "assay_type": "cell-based", "settings": "mcf7:ws8, 72 h", "values": [
      {"molecule": "O=C(c1ccc(C(F)(F)F)cc1)c1sc2cc(O)ccc2c1-c1ccc(F)cc1", "Activity": "Non-toxic"},
      {"molecule": "O=C(c1sc2cc(O)ccc2c1-c1ccc(F)cc1)C1CC1", "Activity": "Non-toxic"},
      {"molecule": "Oc1ccc2c(-c3ccc(F)cc3)c(Oc3ccc(F)c(F)c3)sc2c1", "Activity": "Non-toxic"},
      {"molecule": "O=C(c1ccc(F)cc1)c1sc2cc(O)ccc2c1-c1ccc(F)cc1", "Activity": "Non-toxic"},
      {"molecule": "O=C(c1ccc(OCCN2CCCCC2)cc1)c1c(-c2ccc(O)cc2)sc2cc(O)ccc12", "note": "[RALOXIFENE]", "Activity": "Non-toxic"},
      {"molecule": "Oc1ccc(Oc2c(-c3ccc(F)cc3)sc3cc(O)ccc23)cc1", "Activity": "Non-toxic"},
      {"molecule": "CS(=O)(=O)c1ccc(C(=O)c2sc3cc(O)ccc3c2-c2ccc(F)cc2)cc1", "Activity": "Non-toxic"},
      {"molecule": "O=C(c1ccc(C(F)(F)F)cc1)c1c(-c2ccc(Cl)cc2)sc2cc(O)ccc12", "Activity": "Non-toxic"},
      {"molecule": "Oc1ccc2c(-c3ccc(F)cc3)c(Oc3ccc(F)cc3)sc2c1", "Activity": "Non-toxic"},
      {"molecule": "Oc1ccc2c(-c3ccc(F)cc3)c(Oc3ccc(Cl)cc3)sc2c1", "Activity": "Non-toxic"}
    ]},
    {"tested_on": "MCF7:5C", "experiment": "(§4) Antiproliferative activity against tamoxifen resistant human MCF7:5C cells assessed as inhibition of cell growth at 10 nM after 9 days by MTS assay", "assay_type": "functional", "settings": "not given", "procedure,_shortened": "as §1", "values": [
      {"molecule": "Oc1ccc2c(-c3ccc(F)cc3)c(Oc3ccc(F)c(F)c3)sc2c1", "inhibition": "inactive"},
      {"molecule": "O=C(c1ccc(OCCN2CCCCC2)cc1)c1c(-c2ccc(O)cc2)sc2cc(O)ccc12", "note": "[RALOXIFENE]", "inhibition": "inactive"},
      {"molecule": "Oc1ccc(Oc2c(-c3ccc(F)cc3)sc3cc(O)ccc23)cc1", "inhibition": "inactive"},
      {"molecule": "CS(=O)(=O)c1ccc(C(=O)c2sc3cc(O)ccc3c2-c2ccc(F)cc2)cc1", "inhibition": "inactive"},
      {"molecule": "O=C(c1ccc(C(F)(F)F)cc1)c1c(-c2ccc(Cl)cc2)sc2cc(O)ccc12", "inhibition": "inactive"},
      {"molecule": "Oc1ccc2c(-c3ccc(F)cc3)c(Oc3ccc(F)cc3)sc2c1", "inhibition": "inactive"},
      {"molecule": "Oc1ccc2c(-c3ccc(F)cc3)c(Oc3ccc(Cl)cc3)sc2c1", "inhibition": "inactive"}
    ]},
    {"tested_on": "not listed separately", "experiment": "as §4", "assay_type": "functional", "settings": "216 h", "procedure,_shortened": "as §1", "units": {"inhibition at 0.01 µM": "%"}, "values": [
      {"molecule": "O=C(c1ccc(C(F)(F)F)cc1)c1sc2cc(O)ccc2c1-c1ccc(F)cc1", "inhibition at 0.01 µM": 15.4},
      {"molecule": "O=C(c1sc2cc(O)ccc2c1-c1ccc(F)cc1)C1CC1", "inhibition at 0.01 µM": 79.6},
      {"molecule": "O=C(c1ccc(F)cc1)c1sc2cc(O)ccc2c1-c1ccc(F)cc1", "inhibition at 0.01 µM": 32.4}
    ]},
    {"tested_on": "T47D:A18", "experiment": "Antitumor activity against tamoxifen resistant human T47D:A18 cells overexpressing PKC-alpha xenografted into BALB/c athymic mouse assessed as reduction in tumor size at 100 mg/kg administered via oral gavage daily measured upto 2 weeks", "assay_type": "functional, organism-based", "settings": "not given", "procedure,_shortened": "as §2", "values": [
      {"molecule": "O=C(c1ccc(C(F)(F)F)cc1)c1sc2cc(O)ccc2c1-c1ccc(F)cc1", "Activity": "Active"}
    ]},
    {"biological_target": "T1, Estrogen receptor", "experiment": "Partial agonist activity at ERalpha in human MCF7:WS8 cells after 18 hrs by luciferase reporter gene assay", "assay_type": "cell-based", "settings": "not given", "procedure,_shortened": "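MCF-7:ws8 cells kept in stripped medium 3 days, then transiently co-transfected (6 h) with 3×ERE-firefly luciferase and pRL-TK Renilla plasmids. […] EC50 and Emax derived; mean ± s.e.m. from at least three passages.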", "values": [
      {"molecule": "Oc1ccc2c(-c3ccc(F)cc3)c(Oc3ccc(Cl)cc3)sc2c1", "pEC50": 7.12}
    ]},
    {"biological_target": "T2, Estrogen receptor (Homo sapiens) (UniProt P03372)", "T2 sequence (whole entry)": "T1 sequence (P03372 whole entry)", "experiment": "Antagonist activity at ERalpha in human MCF7:WS8 cells assessed as E2-induced ERE activation after 18 hrs by luciferase reporter gene assay", "assay_type": "cell-based", "settings": "not given", "procedure,_shortened": "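ERE-luciferase reporter in MCF-7:ws8 cells held in stripped medium 3 days, co-transfected with 3×ERE (Xenopus vitellogenin A2)-firefly luciferase and pRL-TK Renilla plasmids for 6 h. […] Average of three passages.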", "values": [
      {"molecule": "Oc1ccc2c(-c3ccc(F)cc3)c(Oc3ccc(Cl)cc3)sc2c1", "inhibition": "Dose-dependent effect"}
    ]}
  ]
}
